Test results reported in ChEMBL document CHEMBL1122694, “Steroidogenesis inhibitors. 1. Adrenal inhibitory and interceptive activity of trilostane and related compounds” (1984).
Active and inactive are the calls of the source. The calls are words filed in the database; no cut-off is given here.

Columns and labels:
Rattus norvegicus [1] = test: Effect of compound on plasma level of corticosterone in ACTH treated pseudopregnant rats when administered orally; assay type: functional; settings: po, read-out: MED
Method in brief: (§1)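 Pseudopregnant rats stimulated with ACTH; single oral dose, groups of seven rats. Plasma progesterone and corticosterone measured; MED in mg/kg po is the single dose giving a significant (p < 0.01) fall versus stimulated control levels.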

Rattus norvegicus [2] = test: Effect of compound on plasma level of progesterone in ACTH treated pseudopregnant rats when administered orally; assay type: functional; settings: po, read-out: MED; method in brief: as §1
Monkey [3] = test: Effect of compound on plasma level of cortisol in ACTH treated rhesus monkey when administered orally; assay type: functional; settings: Cercopithecidae, in Macaca mulatta, po, read-out: MED
Monkey [4] = test: Effective dose for interruption of pregnancy in greater than 90% of the monkeys; assay type: functional, Cercopithecidae
Method in brief: (§2)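 Pregnant monkeys dosed once daily on days 50–54 of pregnancy; group size two to six or more monkeys. Effective dose, in mg per monkey per day, is the dose interrupting pregnancy in more than 90% of monkeys.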

Rattus norvegicus [5] = test: Minimum effective dose for 100% interruption of pregnancy in rat when compound was administered perorally; assay type: functional
Method in brief: (§3)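 Pregnant rats given a single oral dose on day 10 of pregnancy, seven rats per group. MED, in mg/kg po, is the minimum dose giving 100% interruption of pregnancy.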

Monkey [6] = test: Effective dose for interruption of pregnancy in greater than 90% of the monkeys; IN-Inactive; assay type: functional, organism-based; settings: Cercopithecidae; method in brief: as §2
Rattus norvegicus [7] = test: Minimum effective dose for 100% interruption of pregnancy in rat when compound was administered perorally; IN-Inactive; assay type: functional, organism-based; method in brief: as §3

SMILES | MED90 (Monkey [4]) | MED10 (Rattus norvegicus [5]) | also measured
CC12O[C@]13CC[C@@H]1[C@H](CCC4(C)[C@H]1CC[C@]4(C)O)C3(C)C[C@@H](C#N)C2=O (stereo partly specified) | 250 mg monkey-1 day-1 | 50 mg/kg | minimal effective dose (Rattus norvegicus [1]): 20 mg/kg; minimal effective dose (Rattus norvegicus [2]): 20 mg/kg; minimal effective dose (Monkey [3]): 250 mg/kg
CC12O[C@]13CCC1C(CCC4(C)C1CC[C@]4(C)O)C3(C)Cc1cnoc12 (stereo partly specified) |  | 192 mg/kg | MED90 (Monkey [6]): inactive
CC12C[C@@H](C#N)C(=O)C=C1CCC1C2CCC2(C)C(O)CCC12 (stereo partly specified) |  | 1000 mg/kg | 
CC12CC[C@H]3[C@@H](CC[C@@]45OC4(C)C(=O)[C@H](C#N)CC35C)[C@@H]1CCC2O (stereo partly specified) | >500 mg monkey-1 day-1 | 125 mg/kg | minimal effective dose (Rattus norvegicus [1]): 50 mg/kg; minimal effective dose (Rattus norvegicus [2]): 5 mg/kg; minimal effective dose (Monkey [3]): 250 mg/kg
CC12CCC3C(CC[C@@]45OC4c4oncc4CC35C)C1CCC2O (stereo partly specified) |  | >500 mg/kg | 
CC12CC[C@H]3[C@@H](CC[C@@]45OC4C(=O)[C@H](C#N)CC35C)[C@@H]1CC[C@]2(C)O (stereo partly specified) | 250 mg monkey-1 day-1 | 500 mg/kg | minimal effective dose (Rattus norvegicus [1]): 50 mg/kg; minimal effective dose (Rattus norvegicus [2]): 500 mg/kg; minimal effective dose (Monkey [3]): 10 mg/kg
CC1(C)C(=O)[C@H](C#N)CC2(C)C1=CCC1C2CCC2(C)C1CC[C@]2(C)O (stereo partly specified) |  | 6 mg/kg | MED90 (Monkey [6]): inactive
CC12CC[C@H]3[C@@H](CC[C@@]45OC4C(=O)CCC35C)[C@@H]1CCC2O (stereo partly specified) |  |  | MED10 (Rattus norvegicus [7]): inactive
CC12CC[C@H]3[C@@H](CCC4CC(=O)[C@H](C#N)CC43C)[C@@H]1CCC2O (stereo partly specified) |  |  | MED10 (Rattus norvegicus [7]): inactive
CC1CC2C3CCC(O)C3(C)CCC2C2(C)Cc3cnoc3C3O[C@]132 (stereo partly specified) |  | >500 mg/kg | 
CC12CCC3C(CC[C@@]45OC4c4oncc4CC35C)C1CC[C@]2(C)O (stereo partly specified) |  | >500 mg/kg | 
CC12CC[C@H]3[C@@H](CC[C@@]45OC4C(=O)[C@H](C#N)CC35C)[C@@H]1CCC2O (stereo partly specified) | 1000 mg monkey-1 day-1 | 500 mg/kg | minimal effective dose (Rattus norvegicus [1]): 50 mg/kg; minimal effective dose (Rattus norvegicus [2]): 500 mg/kg; minimal effective dose (Monkey [3]): 10 mg/kg
CC12CCC3C(CC[C@@]45OC4(C)c4oncc4CC35C)C1CCC2O (stereo partly specified) |  | >500 mg/kg | 
CC1C[C@H]2[C@@H]3CCC(O)C3(C)CC[C@@H]2C2(C)C[C@@H](C#N)C(=O)C3O[C@]132 (stereo partly specified) | 500 mg monkey-1 day-1 | 12 mg/kg | 
CC12CC[C@H]3[C@@H](CC[C@]45OC4C(=O)[C@@H](C#N)CC35C)[C@@H]1CCC2O (stereo partly specified) |  |  | MED10 (Rattus norvegicus [7]): inactive
CC1(C)C2=CCC3C(CCC4(C)C3CC[C@]4(C)O)C2(C)Cc2cnoc21 (stereo partly specified) | >1000 mg monkey-1 day-1 | 25 mg/kg | 
